Published values collected from several papers.
Each line is one published result; the experiments were not run side by side.
Target: Protein-tyrosine kinase 6 (PTK6, Homo sapiens, UniProt Q13882)

Structure (SMILES) | test | conditions | quantity | result
O=C1Nc2ccc(Cl)cc2C1=Cc1cc(Cl)c(O)c(Cl)c1 | cell-free assay | 0.5 µM | remaining signal | 73.8%
CC(C)(C)c1nc2c(s1)c1nc(N)ncc1c1ccc(NS(=O)(=O)c3c(F)cccc3F)c(F)c12 | enzyme activity, inhibitor, radiometric | 1 µM | remaining activity | 104%
CC(=O)N1CCC(c2ccc(C(=O)NC3=NCCN3)cc2C(F)(F)F)CC1 | cell-free assay, competition with immobilised ligand | 1 µM | remaining binding | 88%
CN(C)C1CCN(CC#Cc2nn(C3CCCC3)c3nc(NCc4ccccc4)ncc23)C1 (stereo not shown) | enzyme activity, inhibitor, FRET | 0.1 µM | inhibition | -2%
CNC(=O)Nc1ccc2c(c1)[C@@]1(CC2)OC(=O)N(CC(=O)N(Cc2ccc(F)cc2)[C@@H](C)C(F)(F)F)C1=O | cell-free assay, competition with immobilised ligand | 1 µM | remaining binding | 90%
Cc1ccc(C(=O)NCc2ccsc2)cc1C#Cc1cn(C(C)C)c2ncnc(N)c12 | enzyme activity, inhibitor | 1 µM | activity vs control | 7%
CCN(CC)CCNC(=O)c1c(C)[nH]c(/C=C2\C(=O)Nc3ccc(F)cc32)c1C | enzyme activity, inhibitor | 0.3 µM | inhibition | 6%
CS(=O)(=O)CCNCc1ccc(-c2ccc3ncnc(Nc4ccc(OCc5cccc(F)c5)c(Cl)c4)c3c2)o1 | cell-free assay | 0.5 µM | remaining signal | 103%
CNC(=O)c1cc(Oc2ccc(NC(=O)Nc3ccc(Cl)c(C(F)(F)F)c3)cc2)ccn1 | enzyme activity, inhibitor | 10 µM | inhibition | 58%
O=C(NS(=O)(=O)c1ccc(NCC2CCOCC2)c([N+](=O)[O-])c1)c1ccc(N2CCN(Cc3ccc(C(F)(F)F)cc3-c3ccc(Cl)cc3)CC2)cc1Oc1cnc2[nH]ccc2c1 | cell-free assay, competition with immobilised ligand | 1 µM | remaining binding | 100%
N#CCCc1ccc2c(c1)-c1[nH]c3ccc([N+](=O)[O-])cc3c1CC(=O)N2 | cell-free assay | 0.5 µM | remaining signal | 94.6%
CS(=O)(=O)N1CCCC(NC(=O)[C@H](CCC2CCCCC2)NC(=O)c2ccc(CNc3ncnc4c3nnn4-c3ccccc3)cc2)C1 (stereo partly shown) | cell-free assay, competition with immobilised ligand | 0.1 µM | remaining binding | 76%
Nc1ncnc2occ(-c3ccc(NC(=O)Nc4cc(C(F)(F)F)ccc4F)cc3)c12 | cell-free assay, inhibitor | 20 µM | remaining signal | 20%
Cc1ccc(NC(=O)c2ccc(C)c(C(F)(F)F)c2)cc1C#Cc1nn(C2CCC(O)CC2)c2ncnc(N)c12 (stereo not shown) | cell-free assay | 10 µM | remaining signal | -1%
O=C(Nc1cnn(-c2csc(C(=O)NC3COC3)c2)c1)Nc1c(F)cccc1Cl | enzyme activity, inhibitor | 5 µM | remaining activity | 85.7%
CC/C(=N\NC(=O)NCc1cccc(O)c1)c1ccc(O)c(C)c1O | enzyme activity, inhibitor | 0.1 µM | inhibition | -3%
COc1cc2ncnc(Nc3ccc(Oc4ccccc4)cc3C)c2cc1OC | enzyme activity, inhibitor | 1 µM | inhibition | 95%
CCC(=O)N[C@H]1CC[C@@H](C(=O)N(C)c2ccc(-c3nc4ccccc4o3)cc2)C1 | cell-free assay, competition with immobilised ligand | 1 µM | remaining binding | 100%
Cc1cnc(NC2CCOCC2)nc1-n1cnc(C(=O)NC(CN)c2cc(F)cc(Cl)c2)c1 (stereo not shown) | enzyme activity, inhibitor, radiometric | 1 µM | remaining activity | 127%
O=C(O)[C@@H]1[C@@H](Cn2nnc3ccccc3c2=O)CC[C@H]1C(=O)c1ccc(OCCC2CCOCC2)cc1 | cell-free assay, competition with immobilised ligand | 1 µM | remaining binding | 99%
COc1cc(/C=C/C(=O)CC(=O)/C=C/c2ccc(O)c(OC)c2)ccc1O | enzyme activity, inhibitor | 1 µM | activity vs control | 85%
COc1cc(Nc2cnc(C#N)c(O[C@H](C)CN(C)C)n2)ncc1-c1cnn(C)c1 | enzyme activity, inhibitor, radiometric | 10 µM | remaining activity | 91%
CCN(CC)c1ccc(C2=NNC(=O)CC2C)cc1[N+](=O)[O-] (stereo not shown) | enzyme activity, inhibitor | 10 µM | remaining activity | 105%
Cc1ccc(Nc2nccc(N(C)c3ccc4c(C)n(C)nc4c3)n2)cc1S(N)(=O)=O | enzyme activity, inhibitor | 0.3 µM | inhibition | 23%
CN(c1ccnc(CNc2nc(Nc3ccc4c(c3)CC(=O)N4)ncc2C(F)(F)F)n1)S(C)(=O)=O | cell-free assay, competition with immobilised ligand | 1 µM | remaining binding | 100%
Cc1cc(NC(=O)c2cccc3cc(-c4cccc5[nH]nc(N)c45)ccc23)ccc1F | enzyme activity, inhibitor | 0.1 µM | activity vs control | 97%
NS(=O)(=O)c1cc(NC(=O)C2(c3ccccc3Cl)CC2)ccc1Oc1cccc(Cl)c1 | cell-free assay, competition with immobilised ligand | 1 µM | remaining binding | 99%
FC(F)(F)Oc1cccc(-c2cnc3ccc(-c4ccncc4)nn23)c1 | enzyme activity, inhibitor, radiometric | 5 µM | activity vs control | 70%
